This is an account of results in ChEMBL document CHEMBL2046322, “Discovery of 1,3-Diaminobenzenes as Selective Inhibitors of Platelet Activation at the PAR1 Receptor” (ACS Med Chem Lett, 2012).

SMILES strings stand for the structures. Values after ≈ are worked out from the molar mass of the structure shown. Active and inactive are the calls of the source. The rule behind the calls is not given here.

Data set [1] concerns the target T1, Proteinase-activated receptor 1 (Homo sapiens) (UniProt P25116).
T1 sequence (whole entry): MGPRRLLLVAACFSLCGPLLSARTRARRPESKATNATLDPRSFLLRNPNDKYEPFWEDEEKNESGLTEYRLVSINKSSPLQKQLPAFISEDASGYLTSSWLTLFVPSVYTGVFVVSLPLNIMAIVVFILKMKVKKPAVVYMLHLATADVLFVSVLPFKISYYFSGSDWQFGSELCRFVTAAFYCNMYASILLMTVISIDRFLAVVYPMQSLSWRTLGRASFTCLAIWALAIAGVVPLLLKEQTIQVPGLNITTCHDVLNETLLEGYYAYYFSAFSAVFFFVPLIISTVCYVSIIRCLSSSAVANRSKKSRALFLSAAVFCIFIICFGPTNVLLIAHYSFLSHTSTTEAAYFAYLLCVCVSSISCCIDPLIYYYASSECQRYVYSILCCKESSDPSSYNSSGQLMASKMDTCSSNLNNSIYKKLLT
Description: Inhibition of SFLLRN-NH2-stimulated PAR1-mediated platelet activation in platelet-rich human plasma assessed as surface expression of P-selectin at 3 uM after 20 mins by flow cytometry. Particulars: Platelets, in the assay text read “gel-filtered human platelets” for “platelet-rich human plasma”. Put shortly: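 Gel-filtered human platelets (0.5–1 × 10⁸/mL) exposed to antagonist at 3 μM, then challenged with 5 μM SFLLRN for 10 min. Platelets stained with PE-conjugated AC1.2 anti-P-selectin antibody for 20 min at 37 °C, diluted in PBS and measured immediately by flow cytometry.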
(Flow cytometry measures light scatter and fluorescence of single cells or particles in a stream.)

Data set [2] deals with T2, Proteinase-activated receptor 1 (Homo sapiens, UniProt P25116).
T2 sequence (P25116 whole entry): T1 sequence (whole entry)
Description: Inhibition of SFLLRN-NH2-stimulated PAR1-mediated platelet activation in […] assessed as surface expression of P-selectin after 20 mins by flow cytometry. More on the design: species or system Plasma.

In data set [3] the test system is Plasma. The data set can be described thus: Plasma protein binding in human. Format: ADME, cell-free.
Data set [4] addresses T1, Proteinase-activated receptor 1 (Homo sapiens). Description: Inhibition of SFLLRN-NH2-stimulated PAR1-mediated platelet activation in […] assessed as surface expression of P-selectin at 10 uM after 20 mins by flow cytometry. Format: cell-based.
Data set [5] is described as follows: Solubility of the compound in phosphate buffered saline. As to conditions: buffer. The class given is physicochemical.
Data set [6] has as its system Plasma. The data set can be described thus: Plasma protein binding in mouse. Format: ADME, cell-free.
For data set [7], the system named is Plasma. Description: Metabolic stability in mouse plasma assessed as compound remaining at 5 uM after 5 hrs. The class given is ADME, cell-free. Put shortly: (§1)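 Compound incubated in human or mouse plasma; stability reported as percent remaining after 5 h.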
Data set [8] concerns Plasma. Description: Metabolic stability in human plasma assessed as compound remaining at 5 uM after 5 hrs. Format: ADME, cell-free. The method in brief: as §1
Data set [9] deals with T1, Proteinase-activated receptor 1 (Homo sapiens). As to conditions: Plasma, 3 uM.
Data set [10] has the same target. As to conditions: Plasma, 3 uM. The source holds these as a separate data set.
The target is the same in data set [11]. Particulars: Plasma, 3 uM. The source holds these as a separate data set.
The target in data set [12] is cGMP-inhibited 3',5'-cyclic phosphodiesterase 3A (Homo sapiens) (UniProt Q14432). The data set can be described thus: Inhibition of PDE3A.
Chain of cGMP-inhibited 3',5'-cyclic phosphodiesterase 3A (Homo sapiens) (Q14432 whole entry): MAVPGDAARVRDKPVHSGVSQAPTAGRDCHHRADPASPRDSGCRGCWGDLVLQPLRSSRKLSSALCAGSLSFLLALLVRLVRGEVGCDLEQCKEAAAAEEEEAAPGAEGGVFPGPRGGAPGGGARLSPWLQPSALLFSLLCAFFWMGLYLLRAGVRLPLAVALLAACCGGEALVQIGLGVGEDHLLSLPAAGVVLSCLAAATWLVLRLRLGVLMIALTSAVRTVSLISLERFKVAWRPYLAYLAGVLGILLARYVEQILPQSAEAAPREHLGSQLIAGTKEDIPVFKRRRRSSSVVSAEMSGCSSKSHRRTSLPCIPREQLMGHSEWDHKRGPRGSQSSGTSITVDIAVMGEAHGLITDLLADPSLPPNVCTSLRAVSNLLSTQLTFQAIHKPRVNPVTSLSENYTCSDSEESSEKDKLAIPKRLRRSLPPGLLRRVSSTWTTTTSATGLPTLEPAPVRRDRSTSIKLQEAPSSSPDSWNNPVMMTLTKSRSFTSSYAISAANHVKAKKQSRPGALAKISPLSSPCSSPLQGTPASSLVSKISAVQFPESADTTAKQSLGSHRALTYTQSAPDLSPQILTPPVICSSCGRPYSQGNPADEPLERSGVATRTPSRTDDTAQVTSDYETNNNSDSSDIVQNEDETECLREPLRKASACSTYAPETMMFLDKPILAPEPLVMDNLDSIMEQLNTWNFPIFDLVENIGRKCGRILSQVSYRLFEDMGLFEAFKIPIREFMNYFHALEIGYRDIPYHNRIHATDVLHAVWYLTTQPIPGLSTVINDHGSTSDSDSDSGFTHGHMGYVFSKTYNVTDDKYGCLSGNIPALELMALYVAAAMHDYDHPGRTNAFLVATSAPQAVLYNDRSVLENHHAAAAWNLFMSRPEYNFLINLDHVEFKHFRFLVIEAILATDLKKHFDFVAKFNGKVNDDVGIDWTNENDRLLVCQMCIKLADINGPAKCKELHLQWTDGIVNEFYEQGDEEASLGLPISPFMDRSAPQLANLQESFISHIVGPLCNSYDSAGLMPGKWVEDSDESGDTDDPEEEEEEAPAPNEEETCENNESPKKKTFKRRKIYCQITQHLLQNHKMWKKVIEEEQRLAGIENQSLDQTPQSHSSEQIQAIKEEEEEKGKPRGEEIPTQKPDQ
For data set [13], the target named is T1, Proteinase-activated receptor 1 (Homo sapiens). Particulars: 3 uM.
For data set [14] the target is unchanged. As to conditions: 3 uM. This is another data set of the same source.
The target is the same in data set [15]. As to conditions: 3 uM. This is another data set of the same source.
Data set [16] has the same target. Particulars: 3 uM. The source holds these as a separate data set.
For data set [17] the target is unchanged. Particulars: Plasma, 3 uM. The source holds these as a separate data set.
Data set [18] shares this target. As to conditions: 3 uM. This is another data set of the same source.

For `CCCC(=O)Nc1cccc(NC(=O)c2cccc(Cl)c2)c1`, the inhibition in data set [1] stood at 80%.

`CCC(=O)Nc1cccc(NC(=O)c2ccccc2Br)c1`: in data set [1], the inhibition was determined as 95%. The IC50 in [2] was 1680 nM.

`CC(C)CC(=O)Nc1cccc(NC(=O)c2ccccc2Br)c1`: the results for the PPB in the data set on Plasma [3] and with Plasma [6] were 93% and 87%, respectively. Further, the inhibition in [4] was greater than 99%. In data set [5], this compound had a solubility of 20 µM (≈ 7.51 µg/mL). Further, the values for the Stability in the data set on Plasma [7] and with Plasma [8] were 65% and 90%, respectively. In [2], the IC50 amounted to 290 nM.

For `CCCC(=O)Nc1cccc(NC(=O)c2ccccc2Br)c1`, the PPB with Plasma [3] is given as 97%. For the same compound, the inhibition entry in data set [9], in data set [10], in [11], in data set [12], in [13] and in [14] was “inactive” each time. Besides, the inhibition result in [15] and in data set [17] was “inactive” in each case. Moreover, the inhibition in [4] was greater than 99%. Besides, in data set [5], the solubility stood at 40 µM (≈ 14.4 µg/mL). The values for the Stability with Plasma [7] and with Plasma [8] were 2% and 80%, respectively. Besides, the inhibition result in [16] and in [18] was “Active” throughout. For the same compound, in data set [2], the IC50 was 260 nM.

For the compound `CCCC(=O)Nc1cccc(NC(=O)c2cccc(Oc3ccccc3)c2)c1`, the inhibition in [1] worked out at 65%.

What is called inhibition is the share of the control response that was lost under treatment. A word on the IC50: it is the concentration that inhibits the measured activity by half. For orientation: solubility means the concentration that dissolves in the medium under given conditions. Higher therefore signals a readily soluble substance.
